Here are results for nine compounds from ChEMBL document CHEMBL1152323, “Polyoxygenated methyl cyclohexanoids from a terrestrial ampelomyces fungus” (J Nat Prod, 2009).

Test [1] in a line: Inhibition of Saccharomyces cerevisiae alpha glucosidase. The method, boiled down:
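Baker's yeast α-glucosidase (0.2 U/mL solution) in 0.2 M phosphate buffer pH 6.8 was preincubated with compound at 37 °C for 30 min. 2.5 mM p-nitrophenyl α-D-glucopyranoside solution was then added and the mixture incubated 5 min at 37 °C. The reaction was stopped with 0.1 M Na₂CO₃ and A405 read before and after reaction. Percent inhibition was taken against a buffer-only control, with acarbose as positive control, giving IC50 in mM ± SD.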

For a further test, the system named is Prunus dulcis. The experiment in a line: Inhibition of almond beta glucosidase at 10 uM.
Another test deals with Penicillium decumbens. Briefly: Inhibition of Penicillium decumbens alpha-rhamnosidase at 10 mM.
The next test deals with Staphylococcus aureus. Briefly: Antimicrobial activity against Staphylococcus aureus by almar blue assay. Format: functional. The method, boiled down: (§1)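 Microplate Alamar Blue broth assay: bacteria at 2 × 10⁵ cfu/mL in MHB with 8% Alamar Blue; serial 2-fold compound dilutions in DMSO added (2 µL to 78 µL culture); ceftazidime reference; incubated at 32 °C until growth controls turned pink; fluorescence ex 530/em 590 nm; % inhibition, triplicate averaged; MIC50 and MIC90 interpolated from concentration–inhibition curves.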

The next test concerns Pseudomonas aeruginosa. Briefly: Antimicrobial activity against Pseudomonas aeruginosa by almar blue assay. Format: functional. The method, boiled down: as §1
Another test relates to Escherichia coli. The experiment in a line: Antimicrobial activity against Escherichia coli by almar blue assay. Format: functional. The essentials:
as §1

The next test concerns Proteus vulgaris. The experiment in a line: Antimicrobial activity against Proteus vulgaris by almar blue assay. The format is functional. The essentials:
as §1

≈ marks a conversion by molar mass, not a printed value. Calls of active or inactive are those of the source. No cut-off for these calls is given here.

As to `C[C@H]1C[C@H](O)[C@@H]2O[C@@H]2[C@H]1O` (relative stereo) [AMPELOMIN B], the 50% inhibitory concentration (IC50) – broadly, the point on the concentration scale where inhibition reaches its midpoint – in test [1] was above 10 mM. Also, the result with Prunus dulcis and with Penicillium decumbens was inactive.
Regarding `C[C@H]1C[C@H](O)[C@@H](O)C[C@H]1O` (relative stereo) [AMPELOMIN C], the IC50 in test [1] amounted to 6.12 mM. For the same compound, the outcome with Prunus dulcis and in the test with Penicillium decumbens was inactive.
For the compound `C[C@H]1C[C@H](O)[C@H](O)C[C@H]1O` (relative stereo) [AMPELOMIN D], the IC50 in test [1] is above 10 mM. The outcome with Prunus dulcis and in the test with Penicillium decumbens was inactive.
For the compound `C[C@H]1C[C@H](O)[C@H](O)C[C@@H]1O` (relative stereo) [AMPELOMIN E], half-maximal inhibition in test [1] (IC50) required 5.93 mM. The outcome with Prunus dulcis and with Penicillium decumbens was inactive.
Turning to `C[C@H]1C[C@@H](O)[C@@H](O)C[C@@H]1O` (relative stereo) [AMPELOMIN F], the IC50 in test [1] is above 10 mM. For the same compound, the outcome in the test with Prunus dulcis and with Penicillium decumbens was inactive.
Regarding `Cc1cccc(O)c1C(=O)O[C@H]1[C@H](O)[C@@H](O)[C@@H](C)C[C@@H]1O` (relative stereo) [AMPELOMIN G], in test [1], the half-maximal inhibitory concentration (IC50) turned out to be 1.74 mM. In addition, the outcome with Prunus dulcis and in the test with Penicillium decumbens was inactive.
In turn, `C[C@H]1O[C@H](O[C@H]2[C@H](O)[C@@H](O)[C@@H](O[C@H]3[C@H](O)[C@@H](O)C(O)O[C@@H]3CO)O[C@@H]2CO)[C@H](O)[C@@H](O)[C@@H]1N[C@H]1C=C(CO)[C@@H](O)[C@H](O)[C@H]1O` (stereo partly drawn) [ACARBOSE] returned an IC50 in test [1] of 0.03 mM.
Take `C[C@H]1C[C@@H](O)C=CC1=O` [AMPELOMIN A]: the MIC50 (in general, an inhibitory concentration at the 50% level, which refers to growth in some studies and to a panel of isolates in others) against Staphylococcus aureus came to 54.9 µM (≈ 6.93 µg/mL); against Pseudomonas aeruginosa, 63.5 µM (≈ 8.01 µg/mL); with Escherichia coli, 89.9 µM (≈ 11.3 µg/mL); against Proteus vulgaris, 51.6 µM (≈ 6.51 µg/mL). Moreover, the MIC90 (as a rule, an inhibitory concentration at the 90% level, which refers to growth in some studies and to a panel of isolates in others) in the test on Staphylococcus aureus is 234 µM (≈ 29.5 µg/mL); with Pseudomonas aeruginosa it was 1020 µM (≈ 128 µg/mL); against Escherichia coli it was 265 µM (≈ 33.4 µg/mL); with Proteus vulgaris, 202 µM (≈ 25.5 µg/mL). In addition, the IC50 in test [1] was 3.59 mM. Moreover, the outcome in the test with Prunus dulcis and in the test on Penicillium decumbens was inactive.
As for `CC(C)(O/N=C(\C(=O)N[C@@H]1C(=O)N2C(C(=O)[O-])=C(C[n+]3ccccc3)CS[C@H]12)c1csc(N)n1)C(=O)O` [CEFTAZIDIME], the MIC50 against Staphylococcus aureus came out at 3.11 µM (≈ 1.7 µg/mL); with Pseudomonas aeruginosa, 0.73 µM (≈ 0.399 µg/mL); in the test with Escherichia coli, 0.37 µM (≈ 0.202 µg/mL); with Proteus vulgaris, 0.18 µM (≈ 0.0984 µg/mL). Besides, the MIC90 in the test with Staphylococcus aureus was 14.7 µM (≈ 8.01 µg/mL); in the test on Pseudomonas aeruginosa, 3.94 µM (≈ 2.15 µg/mL); against Escherichia coli, 0.46 µM (≈ 0.251 µg/mL); with Proteus vulgaris, 0.21 µM (≈ 0.115 µg/mL).
